APJ ag: agonists of human APJ apelin receptor. CHO-K1 APJ PathHunter beta-arrestin, luminescence; 0% DMSO wells, 100% apelin. activation, % at 20 µM. actives 0.11% (n = 330,000);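 active means activation more than six SD over the plate average, tested at 20 µM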;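 further: 0% = DMSO alone and 100% = apelin-13 at 10 nM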
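assay system = CHO-K1 APJ beta-arrestin complementation cell line | input = cell density 1000 per well | dosing = compound 20 µM once, DMSO 1% | timing = compound 90 min 25 °C, reagent 1 h | measured by = luminescence from split beta-galactosidase complementation, Galacton Star/Emerald II substrate | read-out basis = APJ agonist activity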
EBI2 antag: antagonists of human EBI2 receptor; EBI2 beta-arrestin recruitment, luminescence, 7a,25-OHC stimulated; actives 0.81% (n = 360,000); inhibition, % at 5 µM; AID 651636; in the data active means inhibition above about 38%;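 further: enzyme fragment complementation signal reports receptor beta-arrestin coupling in cells; 0% = agonist plus DMSO wells and 100% = wells without agonist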
APJ antagonist: blocks the human apelin receptor APJ; AID 2521; P35414; CHO-K1 APJ beta-arrestin complementation, luminescence; actives 0.32% (n = 330,000); inhibition, % at 20 µM;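 active means inhibition above about 40% at 20 µM, limit read from the data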;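 further: cells challenged with 10 nM apelin-13 agonist together with compound; plate controls were apelin-13 plus DMSO wells for no effect and DMSO wells lacking apelin-13 for full effect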
CXCR6 block: inhibitors of human CXCR6 receptor; O00574; CHO-K1 PathHunter CXCR6 beta-arrestin, luminescence; actives 0.36% (n = 360,000); inhibition, % at 20 µM; in the data active means inhibition above about 34%, passing the limit was not always enough;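 further: antagonist mode with CXCL16 agonist at 10 nM final; 0% = 10 nM CXCL16 with DMSO and 100% = unstimulated wells without agonist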
Target sequence (O00574 whole entry, looked up): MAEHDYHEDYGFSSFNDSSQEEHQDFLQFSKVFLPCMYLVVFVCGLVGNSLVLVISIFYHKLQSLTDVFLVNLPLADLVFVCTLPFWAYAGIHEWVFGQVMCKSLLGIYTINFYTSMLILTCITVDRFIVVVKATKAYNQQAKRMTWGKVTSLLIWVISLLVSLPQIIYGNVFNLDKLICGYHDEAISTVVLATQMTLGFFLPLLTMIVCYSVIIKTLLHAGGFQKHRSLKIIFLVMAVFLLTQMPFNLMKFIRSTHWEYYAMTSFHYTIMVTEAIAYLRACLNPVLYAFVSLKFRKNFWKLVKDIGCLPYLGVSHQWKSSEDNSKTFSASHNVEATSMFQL
CCR6 antag: antagonists of human CCR6 receptor. actives 0.49% (n = 340,000). inhibition, % at 20 µM. P51684. CHO-K1 CCR6 PathHunter beta-arrestin, luminescence, CCL20-stimulated;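 active means compounds whose inhibition of the agonist-driven luminescence signal at 20 µM reaches about 50%, limit read from the data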;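 further: cells stimulated with CCL20 at 14 nM final; plate controls were DMSO with CCL20 for no effect and DMSO without agonist for full effect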
HTR2A ag: activates the mouse 5-HT2A serotonin receptor. activation, % at 7.6 µM. P35363. actives 0.66% (n = 360,000). AID 624169. CHO-K1 mHTR2A beta-arrestin complementation, luminescence; percent of 30 µM serotonin response;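 active means activation above a run cutoff, the mean activation of all tested compounds plus 3 SD, cut at about 14% in these data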;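 further: 0% = plate median of compound wells and 100% = 30 µM serotonin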
Target sequence (P35363 whole entry, looked up): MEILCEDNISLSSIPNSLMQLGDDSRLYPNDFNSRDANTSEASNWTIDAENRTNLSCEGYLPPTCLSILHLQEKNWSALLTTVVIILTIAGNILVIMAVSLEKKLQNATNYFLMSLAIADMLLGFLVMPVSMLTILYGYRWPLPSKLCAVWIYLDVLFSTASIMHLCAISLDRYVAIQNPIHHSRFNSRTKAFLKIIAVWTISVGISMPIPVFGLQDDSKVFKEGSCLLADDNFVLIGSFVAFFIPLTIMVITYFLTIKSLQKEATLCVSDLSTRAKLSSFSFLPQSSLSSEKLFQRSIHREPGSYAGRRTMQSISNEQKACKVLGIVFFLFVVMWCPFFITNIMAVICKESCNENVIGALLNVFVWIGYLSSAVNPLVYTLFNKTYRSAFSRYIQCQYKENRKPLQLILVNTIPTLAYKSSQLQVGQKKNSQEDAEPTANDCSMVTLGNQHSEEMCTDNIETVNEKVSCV
EBI2 antag conf: confirmation of human EBI2 receptor antagonists | shares compounds with EBI2 antag | actives 29% (n = 2,400) | inhibition, % at 5 µM | EBI2 beta-arrestin luminescence, 7a,25-OHC antagonism;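 active means inhibition of at least 50%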
EBI2 agonist: counter-screen for EBI2 antagonists: EBI2 agonist activity. shares compounds with EBI2 antag. EBI2-expressing cells, agonist mode, luminescence, 60 min; 0% vehicle, 100% 7α,25-dihydroxycholesterol control. activation, % at 5 µM. 2,400 tested, under 10 active;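 active means activation of at least 50%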
bGal counter: inhibits E. coli beta-galactosidase, counter-screen for EBI2 antagonists | shares compounds with EBI2 antag | purified beta-galactosidase, luminescent Galacton Star, 15 min | inhibition, % at 5 µM | AID 652176 | actives 1% (n = 2,400);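 active means replicate-average signal at least 3 plate SD below neutral wells, shown as high inhibition, flagging enzyme-inhibiting false positives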;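 further: 0% = DMSO wells with enzyme and 100% = wells lacking enzyme; higher means stronger loss of beta-gal luminescence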
* hit, by the source's call; / = no result shown. A selection: hits, their analogues and other compounds. The true share with any hit is near 2.1%.

SMILES | APJ ag | EBI2 antag | APJ antagonist | CXCR6 block | CCR6 antag | HTR2A ag | EBI2 antag conf | EBI2 agonist | bGal counter
OC[C@@H]1CN(Cc2ccccc2)C[C@H](n2cnc3c(NC4CC4)ncnc32)O1 | / | 24.4 | / | 6.2 | / | -3.6 | / | / | /
COc1ccc(CC(=O)Nc2ccc(S(=O)(=O)N3CCCC3)cc2)c(OC)c1 | -2.2 | -9.2 | -0.2 | -4.1 | 8.0 | 5.5 | / | / | /
Cc1ccc2cccc(N=Cc3c(C)[nH]n(-c4ccccc4)c3=O)c2n1 | / | 78.4* | / | 69.4* | 88.9* | -11.4 | 67.0* | -1.0 | 10.6
CCOc1ccc(NC(=O)N2CCC(c3ccc(C)cc3)C2)cc1 (configuration not stated) | -1.9 | 80.7* | 32.2 | -4.0 | 10.7 | 0.2 | 55.3* | -0.4 | 2.6
O=C(CC[C@H]1O[C@@H](n2ccc(=O)[nH]c2=O)[C@H](O)[C@@H]1O)N[C@@H](Cc1ccccc1)C(=O)NCC1CCCO1 (some centres not stated) | / | -2.4 | / | -2.7 | / | -1.3 | / | / | /
COC(=O)C1=C(C)N(Cc2ccc(C)cc2)C(=O)/C1=C\c1cc(OC)c(OC)c(OC)c1 | -0.9 | 37.4 | 2.9 | 11.6 | 38.4 | -3.1 | / | / | /
CC1CCC(NC(=O)COC(=O)CNC(=O)c2ccc3ccccc3c2)CC1 (configuration not stated) | -3.7 | 10.8 | -14.4 | -9.2 | -8.7 | -8.0 | / | / | /
C/C(=N/NC(=O)CNc1ccc(C)cc1)c1ccc(Cl)cc1 | 0.3 | 18.1 | 7.6 | -11.4 | -8.0 | -5.2 | / | / | /
CN(CC(=O)Nc1ccc(Cl)c(C(F)(F)F)c1)C(=O)C1CCN(C(=O)c2ccc(Cl)cc2)CC1 | / | 55.6* | / | -13.2 | -2.1 | -8.3 | 39.4 | -0.9 | -20.3
COc1ccc(OCCN2CCN(S(=O)(=O)c3ccccc3C(F)(F)F)CC2)cc1 | -0.7 | 59.6* | -1.4 | -11.1 | 14.4 | -6.0 | 50.3* | 1.2 | -3.8
O=C(NC(=S)NNC(=O)c1ccccc1O)c1cccs1 | -3.7 | -7.5 | 9.2 | 12.2 | 17.0 | -0.3 | / | / | /
O=S1(=O)c2ccccc2N=NN1Cc1ccc(Cl)c(Cl)c1 | 6.4 | / | -13.4 | / | / | / | / | / | /
Cc1ccc(-n2ncc3c(SCC(N)=O)ncnc32)cc1C | 0.3 | -2.7 | 5.4 | -8.0 | 6.0 | 0.4 | / | / | /
NC(=S)Nc1ncc(C(F)(F)F)cc1Cl | -3.6 | 2.9 | -13.6 | 0.5 | -1.6 | -0.8 | / | / | /
CC(C)=CCC/C(C)=C/Cc1c(O)ccc(C(=O)/C=C/c2ccc(O)cc2)c1O | -8.2 | 43.5* | -48.4 | 11.3 | 28.4 | -9.8 | 49.2 | 1.5 | 3.1
COc1ccccc1-c1cc(C(=O)N2CCN(c3ccccc3OC)CC2)no1 | -1.4 | 18.1 | 10.5 | -0.7 | -4.7 | 1.9 | / | / | /
O=C(OCC(=O)N1CCCc2ccccc21)c1cnc(Cl)c(Cl)c1 | 1.9 | 42.9* | -14.6 | 9.9 | 20.6 | -0.7 | 39.3 | -0.2 | 5.2
CC(=O)CCc1ccc(Oc2nc(-c3cccnc3)nc3ccccc23)cc1 | -3.4 | 53.9* | -8.4 | -7.1 | 4.6 | -0.8 | 25.0 | 1.4 | 3.1
NC(=O)C1CCN(C(=O)c2cccc(S(=O)(=O)N3CCCC3)c2)CC1 | 9.6 | -16.4 | -1.2 | -4.9 | 1.9 | 4.6 | / | / | /
COc1ccc(NC(=O)N2CCN(c3ccc([N+](=O)[O-])cc3)CC2)cc1 | -2.5 | 62.3* | 2.3 | -8.1 | -4.4 | 4.2 | 40.6 | 2.1 | 10.7
C(=C\c1nc(N2CCCC2)c2ccccc2n1)/c1ccccc1 | 1.1 | 40.6* | -11.1 | 2.3 | 18.9 | -6.2 | 59.1* | -1.2 | -6.7
CC(C)C[C@H]1CNC(=S)N1C[C@H]1CCCN1C[C@H](CC(C)C)N1C[C@H](Cc2ccc(O)cc2)N(CCc2ccccc2)C1=S | / | 43.5* | / | 11.7 | / | -1.1 | 14.2 | 0.8 | 8.4
CC(C)(C)n1nnnc1C(c1cccs1)N(Cc1ccc(Cl)cc1)CC1CCCO1 (configuration not stated) | -0.5 | 60.4* | 4.7 | 1.7 | 13.6 | -4.8 | 16.0 | 0.5 | 6.2
Cc1ccc(NC(=O)CN(C)C(=O)/C=C/c2ccc3c(c2)OCO3)cc1 | -3.9 | -9.5 | -7.6 | 4.0 | 9.6 | 5.0 | / | / | /
Cc1cc(C)nc(SCC(=O)Nc2ccc(N3CCOCC3)c(Cl)c2)n1 | -2.4 | -11.6 | -2.3 | -2.8 | 2.7 | 1.1 | / | / | /
SMILES | APJ ag | EBI2 antag | APJ antagonist | CXCR6 block | CCR6 antag | HTR2A ag | EBI2 antag conf | EBI2 agonist | bGal counter
CCN(CC)C(=O)c1[nH]cnc1C(=O)N[C@H](C)c1ccccc1 | -3.4 | -1.3 | -4.5 | -3.1 | 14.8 | -3.0 | / | / | /
COc1ccc(NC(=O)CN(C)C(=O)c2ccc3c(c2)CC(c2ccccc2)OC3=O)cc1 (configuration not stated) | / | 49.0* | / | -7.6 | / | -0.8 | 16.1 | -0.4 | -12.2
Cc1ccc(CS(=O)(=O)c2ncc(Cl)c(C(=O)Nc3nnc(C(C)C)s3)n2)cc1 | 0.5 | 38.0 | -15.4 | -9.1 | 2.1 | -0.9 | / | / | /
Cc1ccc(S(=O)(=O)N2CCC(C(=O)OC(C)C(=O)N(C)c3ccccc3)CC2)cc1C (configuration not stated) | -4.3 | 16.2 | 6.1 | 5.9 | 4.7 | 1.6 | / | / | /
CCCCN(CCCC)c1ccc(C(=O)c2ccccc2C(=O)O)c(O)c1 | -3.2 | 9.5 | 11.0 | 4.8 | 11.7 | 0.8 | / | / | /
CCN1C(=O)/C(=C/c2nc3ccccc3c(=O)n2-c2ccccc2)c2ccccc21 | -3.7 | 45.2* | 8.9 | 12.4 | -9.5 | 4.7 | 51.0* | 2.2 | -0.6
CCc1ccc(C2CC(c3ccc(Cl)cc3)=NNC2=O)cc1 (configuration not stated) | -1.5 | 61.4* | 15.1 | -25.7 | -6.7 | 2.5 | 47.6 | 0.8 | 0.5
Brc1cccc(Nc2nc(-c3cccnc3)cs2)c1 | -1.7 | 42.4* | -23.5 | -11.6 | -7.5 | -0.3 | 45.0 | 1.8 | 1.6
O=C(Nc1ccc(Oc2ccccc2)nc1)C1CCCCN1Cc1ccc(O)cc1 (configuration not stated) | -5.0 | 85.6* | 0.9 | -8.2 | / | -4.0 | 54.7* | -1.0 | 4.3
COc1ccc(C(=O)C2CCN(C(=O)Nc3ccccc3C)CC2)cc1 | -2.2 | 5.5 | 4.4 | -5.8 | 1.4 | -6.5 | / | / | /
CC(OC(=O)CCN=C1NS(=O)(=O)c2ccccc21)C(=O)Nc1ccccc1F (configuration not stated) | -3.0 | -4.3 | 6.3 | -5.6 | 0.5 | -2.0 | / | / | /
COc1ccc(NC(=O)c2cc3ccccc3o2)cn1 | -2.6 | 38.0* | 6.4 | -2.2 | 3.6 | -2.0 | 19.4 | 1.0 | 7.4
C=CC[C@H](CC(=O)N(CCO)Cc1ccccc1)C(=O)N[C@H](C)COC(=O)[C@@H](CC=C)CC(=O)OC(C)(C)C | -3.2 | -3.9 | 8.2 | -1.2 | 1.8 | 0.5 | / | / | /
CCOC(=O)C1CCN(C(=O)COc2cc(C)c(Br)cc2C)CC1 | -1.2 | 70.8* | -2.8 | -6.5 | 11.7 | 0.7 | 37.0 | 0.2 | -5.2

Screening results deposited in PubChem BioAssay by several laboratories.
